What was measured:
[1] = Selectivity index, ratio of CC50 for cytotoxicity against Balb/c mouse peritoneal macrophages to IC50 for antileishmanial activity against Leishmania amazonensis MHOM/BR/77/LTB0016 promastigotes; assay type: toxicity; conditions: read-out: Ratio CC50/IC50
How it was run: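 SI calculated as macrophage CC50 divided by promastigote IC50. Both values come from 72 h assays: macrophages in RPMI at 37 °C and promastigotes in Schneider's medium at 26 °C with resazurin read-out.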

Leishmania amazonensis [2] = experiment: Antileishmanial activity against Leishmania amazonensis MHOM/BR/77/LTB0016 promastigotes after 72 hrs by resazurin dye based assay; assay type: functional, organism-based; conditions: MHOM/BR/77/LTB0016, 72 h
How it was run: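 Promastigotes grown in Schneider's insect medium with 10% HIFCS, started at 1.0×10^6 cells/mL with or without a range of compound concentrations, 26 °C for 72 h. Viability read by resazurin. IC50 by logarithmic regression. Three independent experiments in triplicate, mean ± SD.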

Leishmania amazonensis [3] = experiment: Antileishmanial activity against Leishmania amazonensis MHOM/BR/77/LTB0016 amastigotes infected in Balb/c mouse peritoneal macrophages after 72 hrs by hematological dye based light microscopic method; assay type: functional, organism-based; conditions: MHOM/BR/77/LTB0016, 72 h
How it was run: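 Resident BALB/c peritoneal macrophages plated at 1×10^6/mL in RPMI, 1 h at 37 °C in 5% CO2, non-adherent cells washed off. Infected with stationary-phase promastigotes at 3:1 parasite/macrophage for 4 h, free parasites washed off, compounds added for 72 h. Slides stained with hematological dye, infected cells and amastigotes counted in at least 100 macrophages per sample. IC50 by nonlinear regression. Three independent experiments.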

[4] = Cytotoxicity against Balb/c mouse peritoneal macrophages assessed as reduction in cell viability after 72 hrs by resazurin assay; assay type: cell-based, Peritoneal macrophage
How it was run: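 Peritoneal cells collected by lavage in RPMI 1640 with 10% HIFCS, 2 mM L-glutamine, 1 mM pyruvate, streptomycin and penicillin. Adjusted to 1.0×10^6 cells/mL, plated in triplicate, 1 h at 37 °C in 5% CO2, non-adherent cells washed off. […] Three independent experiments, mean ± SD.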

[5] = Solubility of the compound in Schneider's insect medium supplemented with 10% HIFCS; assay type: physicochemical
[6] = Solubility of the compound in RPMI 1640 medium; assay type: physicochemical

Molecule `CC1(Cc2ccccc2)CC(S(=O)(=O)c2ccc(F)cc2)=C(c2ccc(/C(N)=N/O)cc2)O1` (stereo unspecified) has a selectivity ratio [1] of 18.9, an IC50 (Leishmania amazonensis [2]) of 5.4 µM and an IC50 (Leishmania amazonensis [3]) of 7.9 µM. The CC50 at 72 h [4] was 102 µM.

Molecule `CCC1(CC)CC(S(=O)(=O)c2ccc(F)cc2)=C(c2ccc(/C(N)=N/O)cc2)O1` has a selectivity ratio [1] of 3, an IC50 (Leishmania amazonensis [2]) of 30.2 µM and a CC50 at 72 h [4] of 91.4 µM.

For `CC1(Cc2cccc(/C(N)=N/O)c2)CC(S(=O)(=O)c2ccc(F)cc2)=C(c2ccc(/C(N)=N/O)cc2)O1` (stereo unspecified), the IC50 (Leishmania amazonensis [2]) was greater than 100 µM, the solubility [5] was “Insoluble” and the CC50 at 72 h [4] was 50.2 µM.

With `CC1(Cc2ccc([N+](=O)[O-])cc2)CC(S(=O)(=O)c2ccc(F)cc2)=C(c2ccc(/C(N)=N/O)cc2)O1` (stereo unspecified) the selectivity ratio [1] was 5.8, the IC50 (Leishmania amazonensis [2]) was 16.7 µM and the CC50 at 72 h [4] was 97.4 µM.

`Cc1ccccc1CC1(C)CC(S(=O)(=O)c2ccc(F)cc2)=C(c2ccc(/C(N)=N/O)cc2)O1` (stereo unspecified) showed a selectivity ratio [1] of 37, an IC50 (Leishmania amazonensis [2]) of 2.1 µM and an IC50 (Leishmania amazonensis [3]) of 7.2 µM. The CC50 at 72 h [4] was 77.6 µM.

With `Cc1cccc(CC2(C)CC(S(=O)(=O)c3ccc(F)cc3)=C(c3ccc(/C(N)=N/O)cc3)O2)c1` (stereo unspecified) the selectivity ratio [1] was 19.9, the IC50 (Leishmania amazonensis [2]) was 5.6 µM and the IC50 (Leishmania amazonensis [3]) was 6.7 µM. It also gave a CC50 at 72 h [4] of 112 µM.

In the case of `CC1(Cc2ccccc2Br)CC(S(=O)(=O)c2ccc(F)cc2)=C(c2ccc(/C(N)=N/O)cc2)O1` (stereo unspecified), the selectivity ratio [1] is reported as 12, the IC50 (Leishmania amazonensis [2]) is reported as 9.1 µM and the IC50 (Leishmania amazonensis [3]) is reported as 9.3 µM. The CC50 at 72 h [4] was 109 µM.

For `CC1(Cc2ccccc2C(F)(F)F)CC(S(=O)(=O)c2ccc(F)cc2)=C(c2ccc(/C(N)=N/O)cc2)O1` (stereo unspecified), the selectivity ratio [1] was 21.9, the IC50 (Leishmania amazonensis [2]) was 4.8 µM and the IC50 (Leishmania amazonensis [3]) was 10.2 µM. The CC50 at 72 h [4] was 105 µM.

In the case of `N/C(=N\O)c1ccc(C2=C(S(=O)(=O)c3ccc(F)cc3)CC3(CCCCC3)O2)cc1`, the selectivity ratio [1] is reported as 1.9, the IC50 (Leishmania amazonensis [2]) is reported as 49.5 µM and the CC50 at 72 h [4] is reported as 92.9 µM.

For `CC1(Cc2cccc([N+](=O)[O-])c2)CC(S(=O)(=O)c2ccc(F)cc2)=C(c2ccc(/C(N)=N/O)cc2)O1` (stereo unspecified), the selectivity ratio [1] was 7.5, the IC50 (Leishmania amazonensis [2]) was 11.6 µM and the CC50 at 72 h [4] was 86.6 µM.

With `CC1(Cc2cccc(CO)c2)CC(S(=O)(=O)c2ccc(F)cc2)=C(c2ccc(/C(N)=N/O)cc2)O1` (stereo unspecified) the solubility [6] was “Insoluble”, the IC50 (Leishmania amazonensis [2]) was greater than 100 µM and the solubility [5] was “Insoluble”. The CC50 at 72 h [4] was greater than 100 µM.

With `CC1(Cc2ccc(CO)cc2)CC(S(=O)(=O)c2ccc(F)cc2)=C(c2ccc(/C(N)=N/O)cc2)O1` (stereo unspecified) the solubility [6] was “Insoluble”, the IC50 (Leishmania amazonensis [2]) was greater than 100 µM and the solubility [5] was “Insoluble”. The CC50 at 72 h [4] was greater than 100 µM.

In the case of `CC1(Cc2ccc(C(F)(F)F)cc2)CC(S(=O)(=O)c2ccc(F)cc2)=C(c2ccc(/C(N)=N/O)cc2)O1` (stereo unspecified), the selectivity ratio [1] is reported as 12.6, the IC50 (Leishmania amazonensis [2]) is reported as 8.2 µM and the IC50 (Leishmania amazonensis [3]) is reported as greater than 20 µM. It also gave a CC50 at 72 h [4] of 103 µM.

With `CC1(Cc2cc(C(F)(F)F)cc(C(F)(F)F)c2)CC(S(=O)(=O)c2ccc(F)cc2)=C(c2ccc(/C(N)=N/O)cc2)O1` (stereo unspecified) the selectivity ratio [1] was 8, the IC50 (Leishmania amazonensis [2]) was 5.4 µM and the CC50 at 72 h [4] was 43.1 µM.

With `COc1ccc(CC2(C)CC(S(=O)(=O)c3ccc(F)cc3)=C(c3ccc(/C(N)=N/O)cc3)O2)cc1` (stereo unspecified) the solubility [6] was “Insoluble”, the selectivity ratio [1] was greater than 4.2 and the IC50 (Leishmania amazonensis [2]) was 24 µM. The CC50 at 72 h [4] was greater than 100 µM.

`CC1(Cc2ccc(-c3ccccc3)c(F)c2)CC(S(=O)(=O)c2ccc(F)cc2)=C(c2ccc(/C(N)=N/O)cc2)O1` (stereo unspecified) showed a selectivity ratio [1] of 2, an IC50 (Leishmania amazonensis [2]) of 12.2 µM and a CC50 at 72 h [4] of 24.5 µM.

Work on `CC1(Cc2ccc(-c3ccccc3)cc2)CC(S(=O)(=O)c2ccc(F)cc2)=C(c2ccc(/C(N)=N/O)cc2)O1` (stereo unspecified) yielded a selectivity ratio [1] of 2.3, an IC50 (Leishmania amazonensis [2]) of 14.8 µM and a CC50 at 72 h [4] of 33.9 µM.

In the case of `CC1(Cc2ccc(/C(N)=N/O)cc2)CC(S(=O)(=O)c2ccc(F)cc2)=C(c2ccc(/C(N)=N/O)cc2)O1` (stereo unspecified), the IC50 (Leishmania amazonensis [2]) is reported as greater than 100 µM, the solubility [5] is reported as “Insoluble” and the CC50 at 72 h [4] is reported as 42.2 µM.

For `CC1(Cc2cccc(C(F)(F)F)c2)CC(S(=O)(=O)c2ccc(F)cc2)=C(c2ccc(/C(N)=N/O)cc2)O1` (stereo unspecified), the selectivity ratio [1] was 7.4, the IC50 (Leishmania amazonensis [2]) was 6.7 µM and the CC50 at 72 h [4] was 49.8 µM.

`Cc1ccc(CC2(C)CC(S(=O)(=O)c3ccc(F)cc3)=C(c3ccc(/C(N)=N/O)cc3)O2)cc1` (stereo unspecified) gave a selectivity ratio [1] of 2.3, an IC50 (Leishmania amazonensis [2]) of 23.2 µM and a CC50 at 72 h [4] of 54.4 µM.

In the case of `CC1(Cc2ccccc2)CC(S(=O)(=O)c2ccc(F)cc2)=C(c2cccc(/C(N)=N/O)c2)O1` (stereo unspecified), the solubility [6] is reported as “Insoluble”, the selectivity ratio [1] is reported as greater than 2.7 and the IC50 (Leishmania amazonensis [2]) is reported as 74.7 µM. For the same molecule, the CC50 at 72 h [4] was greater than 200 µM.

Molecule `COc1cc(CC2(C)CC(S(=O)(=O)c3ccc(F)cc3)=C(c3ccc(/C(N)=N/O)cc3)O2)cc(OC)c1OC` (stereo unspecified) has a selectivity ratio [1] of 2, an IC50 (Leishmania amazonensis [2]) of 45.6 µM and a CC50 at 72 h [4] of 92.3 µM.

With `CC1(C/C=C/c2ccc(C(F)(F)F)cc2)CC(S(=O)(=O)c2ccc(F)cc2)=C(c2ccc(/C(N)=N/O)cc2)O1` (stereo unspecified) the selectivity ratio [1] was 2.6, the IC50 (Leishmania amazonensis [2]) was 17.2 µM and the CC50 at 72 h [4] was 43.9 µM.

Molecule `N=C(N)c1ccc(OCCCCCOc2ccc(C(=N)N)cc2)cc1` [PENTAMIDINE] has a selectivity ratio [1] of 1.5 and an IC50 (Leishmania amazonensis [2]) of 5.7 µM.

Source: ChEMBL document CHEMBL4196020, “Original antileishmanial hits: Variations around amidoximes” (Eur J Med Chem, 2018)
